Measured values taken from ChEMBL document CHEMBL4732260, “Developing novel classes of protein kinase CK1δ inhibitors by fusing [1,2,4]triazole with different bicyclic heteroaromatic systems” (Eur J Med Chem, 2021).
Active and inactive are the calls of the source. No cut-off for these calls is given here.

Legend:
[1] = molecular target: T1, Casein kinase I isoform delta (Homo sapiens, UniProt P48730); experiment: Inhibition of recombinant human N-terminal GST-tagged CK1delta (1 to 294 residues) using casein as substrate measured after 60 mins in presence of ATP by Kinase-Glo reagent-based luminescence assay
Target sequence in this assay (P48730 whole entry, the tested form may be a part, canonical isoform): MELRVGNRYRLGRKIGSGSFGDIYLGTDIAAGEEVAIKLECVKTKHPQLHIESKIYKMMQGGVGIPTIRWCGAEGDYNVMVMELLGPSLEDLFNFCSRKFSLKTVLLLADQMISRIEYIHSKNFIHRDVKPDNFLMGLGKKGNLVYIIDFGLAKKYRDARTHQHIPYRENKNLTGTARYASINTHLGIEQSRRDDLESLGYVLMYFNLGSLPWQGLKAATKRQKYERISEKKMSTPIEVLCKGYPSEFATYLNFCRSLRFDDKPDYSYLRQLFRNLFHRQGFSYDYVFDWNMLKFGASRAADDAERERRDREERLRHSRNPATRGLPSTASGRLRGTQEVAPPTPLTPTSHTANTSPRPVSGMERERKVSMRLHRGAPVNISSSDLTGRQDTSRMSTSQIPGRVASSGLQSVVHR

[2] = molecular target: T1, Casein kinase I isoform delta; experiment: Inhibition of recombinant human N-terminal GST-tagged CK1delta (1 to 294 residues) at 40 uM using casein as substrate measured after 60 mins in presence of ATP by Kinase-Glo reagent-based luminescence assay relative to control
Target sequence in this assay (P48730 whole entry, looked up, the tested form may be a part, canonical isoform): as the sequence (P48730 whole entry, the tested form may be a part, canonical isoform) above

[3] = molecular target: T1, Casein kinase I isoform delta; experiment: ATP competitive inhibition of recombinant human N-terminal GST-tagged CK1delta (1 to 294 residues) in presence of varying level of ATP by Kinase-Glo reagent-based luminescence assay
In short: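 Truncated enzyme (16 ng) in 50 mM HEPES pH 7.5, 1 mM EDTA, 1 mM EGTA, 15 mM Mg acetate with 0.1% casein; ATP in the added mix at 4, 40 or 400 µM (Fig. 8-B gives 2, 20, 200 µM). 60 min at 30 °C, then Kinase-Glo, luminescence read after 10 min at 25 °C. Activity is compared across ATP levels.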
Target sequence in this assay (P48730 whole entry, looked up, the tested form may be a part, canonical isoform): as the sequence (P48730 whole entry, the tested form may be a part, canonical isoform) above

[4] = molecular target: T1, Casein kinase I isoform delta; experiment: Inhibition of recombinant human full-length N-terminal GST-tagged CK1delta using casein as substrate measured after 10 mins in presence of ATP by Kinase-Glo reagent-based luminescence assay
In short: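 Full-length CK1δ at 26 nM with 0.1% casein and 4 µM ATP added, in 50 mM HEPES pH 7.5, 1 mM EDTA, 1 mM EGTA, 15 mM Mg acetate. Ten inhibitor concentrations from 100 to 0.026 µM. 10 min at 30 °C, Kinase-Glo stop, luminescence read after 10 min at 30 °C. IC50 given as mean ± standard error of three independent experiments.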
Target sequence in this assay (P48730 whole entry, the tested form may be a part, canonical isoform): as above

[5] = test system: PBL; experiment: Cytotoxicity against PHA-stimulated human PBL assessed as inhibition of cell growth after 72 hrs by resazurin based assay
In short: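 PBL isolated from buffy coats by Lymphoprep density gradient, held overnight in RPMI-1640 with 10% FBS. Non-adherent cells at 5×10^5 cells/mL with 2.5 µg/mL PHA. 72 h compound exposure; viability by resazurin fluorescence at 590 nm over 4 h.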

[6] = molecular target: T1, Casein kinase I isoform delta; experiment: Binding affinity to wild-type human full length CSNK1D (M1 to K409 residues) expressed in bacterial expression system at 10 uM by Kinomescan method relative to control
In short: (§1)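 KINOMEscan competition binding across the CK1 isoform panel, compound at 10 µM. Reported as % binding relative to a […].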
Target sequence in this assay (P48730 whole entry, looked up, the tested form may be a part, canonical isoform): as the sequence (P48730 whole entry, the tested form may be a part, canonical isoform) above

[7] = test system: PBL; experiment: Cytotoxicity against human PBL cells assessed as inhibition of cell growth after 72 hrs by resazurin based assay
In short: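 Gradient-isolated PBL held overnight in RPMI-1640 with 10% FBS. Non-adherent resting cells (no PHA) at 5×10^5 cells/mL, exposed to compounds for 72 h. Viability read as resazurin fluorescence at 590 nm over 4 h.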

[8] = molecular target: Casein kinase I isoform gamma-2 (Homo sapiens) (UniProt P78368); experiment: Binding affinity to wild-type human full length CSNK1G2 (M1 to K415 residues) expressed in bacterial expression system at 10 uM by Kinomescan method relative to control; in short: as §1
Sequence of Casein kinase I isoform gamma-2 (Homo sapiens) (P78368 whole entry, looked up, the tested form may be a part, canonical isoform): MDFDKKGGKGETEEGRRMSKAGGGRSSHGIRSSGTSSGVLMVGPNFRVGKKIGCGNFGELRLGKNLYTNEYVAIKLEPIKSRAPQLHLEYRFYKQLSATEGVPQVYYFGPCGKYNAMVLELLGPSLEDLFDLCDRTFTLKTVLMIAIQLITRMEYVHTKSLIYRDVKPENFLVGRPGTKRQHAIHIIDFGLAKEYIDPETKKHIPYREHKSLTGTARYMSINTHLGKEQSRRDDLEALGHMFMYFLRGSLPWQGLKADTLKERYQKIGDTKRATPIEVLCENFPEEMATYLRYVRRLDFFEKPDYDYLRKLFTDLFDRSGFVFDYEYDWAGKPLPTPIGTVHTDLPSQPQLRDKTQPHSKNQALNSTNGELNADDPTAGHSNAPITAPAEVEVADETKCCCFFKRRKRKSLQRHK

[9] = molecular target: T2, Casein kinase I isoform alpha-like (Homo sapiens) (UniProt Q8N752); experiment: Binding affinity to wild-type human full length CSNK1A1L (M1 to N337 residues) expressed in bacterial expression system at 10 uM by Kinomescan method relative to control; in short: as §1
T2 sequence (whole entry): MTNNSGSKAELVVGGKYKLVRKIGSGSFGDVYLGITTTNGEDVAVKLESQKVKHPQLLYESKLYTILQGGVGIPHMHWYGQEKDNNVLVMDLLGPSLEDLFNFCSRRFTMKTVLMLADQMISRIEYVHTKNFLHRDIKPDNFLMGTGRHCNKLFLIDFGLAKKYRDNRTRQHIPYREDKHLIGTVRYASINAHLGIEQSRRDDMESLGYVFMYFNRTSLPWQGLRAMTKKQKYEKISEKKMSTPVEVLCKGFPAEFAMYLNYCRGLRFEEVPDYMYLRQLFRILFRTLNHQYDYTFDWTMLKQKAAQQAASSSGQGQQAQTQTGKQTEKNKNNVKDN

[10] = molecular target: Casein kinase I isoform gamma-1 (Homo sapiens) (UniProt Q9HCP0); experiment: Binding affinity to wild-type human partial length CSNK1G1 (T15 to S353 residues) expressed in bacterial expression system at 10 uM by Kinomescan method relative to control; in short: as §1
Sequence of Casein kinase I isoform gamma-1 (Homo sapiens) (Q9HCP0 whole entry, looked up, the tested form may be a part, canonical isoform): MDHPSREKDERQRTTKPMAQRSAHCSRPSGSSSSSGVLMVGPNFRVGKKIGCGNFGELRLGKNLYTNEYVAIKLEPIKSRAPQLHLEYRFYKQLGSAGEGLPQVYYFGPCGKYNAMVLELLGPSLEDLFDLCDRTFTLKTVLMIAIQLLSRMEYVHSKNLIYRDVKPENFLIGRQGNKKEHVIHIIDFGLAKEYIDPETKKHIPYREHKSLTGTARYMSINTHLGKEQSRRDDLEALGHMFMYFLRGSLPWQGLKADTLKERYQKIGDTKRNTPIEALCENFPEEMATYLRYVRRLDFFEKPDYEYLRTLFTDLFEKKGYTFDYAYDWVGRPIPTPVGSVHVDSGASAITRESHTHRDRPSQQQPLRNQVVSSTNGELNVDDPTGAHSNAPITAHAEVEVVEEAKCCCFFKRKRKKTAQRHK

[11] = test system: Fibroblast; experiment: Cytotoxicity against human fibroblast assessed as inhibition of cell growth after 72 hrs by resazurin based assay
In short: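 Normal adult fibroblasts grown in DMEM with 10% FBS, seeded at 2×10^4 cells per well. Compounds added after 24 h at several concentrations; viability read 72 h later by resazurin fluorescence at 590 nm over 4 h.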

[12] = molecular target: T3, Casein kinase I isoform epsilon (Homo sapiens, UniProt P49674); experiment: Binding affinity to wild-type human full length CSNK1E (M1 to K416 residues) expressed in bacterial expression system at 10 uM by Kinomescan method relative to control; in short: as §1
Target sequence in this assay (P49674 whole entry, looked up, the tested form may be a part, canonical isoform): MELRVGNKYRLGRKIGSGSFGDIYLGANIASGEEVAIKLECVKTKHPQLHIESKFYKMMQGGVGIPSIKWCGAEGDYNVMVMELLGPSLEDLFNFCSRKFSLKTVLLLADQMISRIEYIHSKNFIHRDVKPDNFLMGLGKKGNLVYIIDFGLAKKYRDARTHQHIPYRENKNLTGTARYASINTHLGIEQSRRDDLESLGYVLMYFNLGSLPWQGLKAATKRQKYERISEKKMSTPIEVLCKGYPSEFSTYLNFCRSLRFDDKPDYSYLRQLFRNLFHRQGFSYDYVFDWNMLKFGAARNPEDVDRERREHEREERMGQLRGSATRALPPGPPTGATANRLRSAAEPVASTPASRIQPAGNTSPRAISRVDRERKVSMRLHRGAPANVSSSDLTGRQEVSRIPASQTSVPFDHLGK

[13] = molecular target: Casein kinase I isoform alpha (Homo sapiens) (UniProt P48729); experiment: Binding affinity to wild-type human partial length CSNK1A1 (M1 to L301 residues) expressed in mammalian expression system at 10 uM by Kinomescan method relative to control; in short: as §1
Sequence of Casein kinase I isoform alpha (Homo sapiens) (P48729 2-337 limits assumed): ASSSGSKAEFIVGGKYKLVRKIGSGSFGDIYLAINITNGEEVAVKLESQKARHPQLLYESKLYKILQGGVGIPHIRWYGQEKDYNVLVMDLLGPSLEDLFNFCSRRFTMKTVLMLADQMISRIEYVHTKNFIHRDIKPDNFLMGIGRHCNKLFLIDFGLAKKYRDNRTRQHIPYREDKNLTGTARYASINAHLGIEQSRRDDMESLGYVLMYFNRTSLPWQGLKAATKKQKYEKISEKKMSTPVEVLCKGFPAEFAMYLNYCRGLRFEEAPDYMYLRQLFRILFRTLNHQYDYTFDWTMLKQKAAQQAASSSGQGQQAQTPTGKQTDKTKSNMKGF

[14] = molecular target: Casein kinase I isoform gamma-3 (Homo sapiens) (UniProt Q9Y6M4); experiment: Binding affinity to wild-type human full length CSNK1G3 (M1 to K447 residues) expressed in bacterial expression system at 10 uM by Kinomescan method relative to control; in short: as §1
Sequence of Casein kinase I isoform gamma-3 (Homo sapiens) (Q9Y6M4 whole entry, looked up, the tested form may be a part, canonical isoform): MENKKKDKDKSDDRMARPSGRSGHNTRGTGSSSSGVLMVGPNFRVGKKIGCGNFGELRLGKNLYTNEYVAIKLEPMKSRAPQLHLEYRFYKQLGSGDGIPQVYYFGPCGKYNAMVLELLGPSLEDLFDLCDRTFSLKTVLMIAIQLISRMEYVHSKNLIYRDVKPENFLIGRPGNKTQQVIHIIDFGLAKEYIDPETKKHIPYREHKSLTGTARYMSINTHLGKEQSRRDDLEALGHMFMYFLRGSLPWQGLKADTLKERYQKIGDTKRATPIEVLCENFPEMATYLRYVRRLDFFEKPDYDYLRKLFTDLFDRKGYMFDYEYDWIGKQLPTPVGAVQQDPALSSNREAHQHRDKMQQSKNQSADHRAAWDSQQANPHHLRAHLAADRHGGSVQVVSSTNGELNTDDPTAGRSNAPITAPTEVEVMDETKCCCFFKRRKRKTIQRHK

[15] = molecular target: T3, Casein kinase I isoform epsilon; experiment: Inhibition of wild-type human CK1epsilon using PLSRTLpSVASLPGL as substrate incubated for 70 mins in presence of ATP by Kinase-Glo luminescence assay
Target sequence in this assay (P49674 whole entry, the tested form may be a part, canonical isoform): as the sequence (P49674 whole entry, looked up, the tested form may be a part, canonical isoform) above

[16] = molecular target: T1, Casein kinase I isoform delta; experiment: Inhibition of wild-type human CK1delta using PLSRTLpSVASLPGL as substrate incubated for 40 mins in presence of ATP by Kinase-Glo luminescence assay
Target sequence in this assay (P48730 whole entry, the tested form may be a part, canonical isoform): as the sequence (P48730 whole entry, the tested form may be a part, canonical isoform) above

[17] = Inhibition of porcine brain CK1delta using RRKHAAIGpSAYSITA as substrate incubated for 30 mins in presence of [gamma-33P]ATP by scintillation counting method; format: tissue-based, Sus scrofa domesticus

Row | Compound | IC50 [1] [nM] | inhibition [2] [%] | further results
1 | CCOC(=O)c1cnc(N)n2nc(-c3ccccc3)nc12 | 8670 | 62.2 | 
2 | Nc1nc(NCc2ccccc2)nc2nc(-c3cc(O)cc(O)c3)nn12 | 180 | 85.3 | inhibition [3]: Active; IC50 [4]: 300 nM; IC50 [5]: > 10000 nM; Activity [6]: 14%; IC50 [7]: > 10000 nM; Activity [8]: 20%; Activity [9]: 14%; Activity [10]: 32%; IC50 [11]: > 10000 nM; Activity [12]: 1.4%; Activity [13]: 3.2%; Activity [14]: 14%
3 | Nc1ncc(C(=O)O)c2nc(-c3cccc(O)c3)nn12 | 26700 | 75.8 | 
4 | CCOC(=O)c1cnc(N)n2nc(C)nc12 | 15200 | 66.6 | 
5 | CCOC(=O)c1cnc(N)n2nc(-c3ccc(OCc4ccccc4)cc3)nc12 |  | 39.7 | 
6 | CCOC(=O)c1cnc(N)n2nc(-c3cccc(F)c3)nc12 | 15200 | 53.7 | 
7 | CCOC(=O)c1cnc(NCc2ccc(-c3ccccc3)cc2)n2nc(-c3cccc(O)c3)nc12 |  | 9 | 
8 | NCCNC(=O)c1cnc(N)n2nc(-c3cccc(O)c3)nc12 | 1260 | 93 | 
9 | CCNC(=O)c1cnc(N)n2nc(-c3cc(O)cc(O)c3)nc12 | 990 | 86.1 | 
10 | CCOC(=O)c1cnc(NCc2ccccc2)n2nc(-c3cccc(OC)c3)nc12 |  | 10.9 | 
11 | CCOC(=O)c1cnc(NCc2ccc(OC)c(OC)c2)n2nc(-c3ccccc3)nc12 |  | 35.7 | 
12 | CCOC(=O)c1cnc(N)n2nc(-c3ccc(O)c(O)c3)nc12 | 4750 | 98 | 
13 | CC(C)(C)OC(=O)NCCNC(=O)c1cnc(N)n2nc(-c3cc(O)cc(O)c3)nc12 | 5320 | 84.2 | 
14 | Nc1nc(NCc2ccc(Cl)cc2)nc2nc(-c3cc(O)cc(O)c3)nn12 | 750 | 95.8 | 
15 | COc1cc(OC)cc(-c2nc3nc(NCc4ccc(F)cc4)nc(N)n3n2)c1 |  | 10.5 | 
16 | COc1cc(O)cc(-c2nc3nc(NC4CCCCC4)nc(N)n3n2)c1 | 3300 | 68.6 | 
17 | CCOC(=O)c1cnc(N)n2nc(C3CCCC3)nc12 | 12300 | 76.8 | 
18 | CCOC(=O)c1cnc(NCc2ccc(-c3ccccc3)cc2)n2nc(-c3cccc(OC)c3)nc12 |  | 17.5 | 
19 | CCOC(=O)c1cnc(N)n2nc(-c3ccc(F)cc3)nc12 |  | 44.7 | 
20 | CCOC(=O)c1cnc(N)n2nc(-c3cc(O)cc(O)c3)nc12 | 480 | 97.8 | 
21 | Nc1nccc(-c2c(-c3ccc(F)cc3)ncn2C2CCN(Cc3ccon3)CC2)n1 |  |  | IC50 [15]: 17 nM; IC50 [16]: 3.9 nM
22 | Nc1nc(NCc2ccccc2)nc2nc(-c3ccc(O)c(O)c3)nn12 | 910 | 93.8 | 
23 | Nc1nc(NC2CCCCC2)nc2nc(-c3cc(O)cc(O)c3)nn12 | 670 | 89.3 | 
24 | Nc1nc(NCc2ccccc2)nc2nc(-c3cccc(O)c3)nn12 | 460 | 84.2 | 
25 | CCOC(=O)c1cnc(N)n2nc(-c3ccncc3)nc12 | 20200 | 59.7 | 
26 | CCC(CO)Nc1nc(NCc2ccc(-c3ccccn3)cc2)c2ncn(C(C)C)c2n1 (configuration not stated) |  |  | IC50 [17]: 400 nM
27 | CCOC(=O)c1cnc(NC)n2nc(-c3cccc(O)c3)nc12 |  | 7.1 | 
28 | COc1cc(OC)cc(-c2nc3nc(NCc4ccc(Cl)cc4)nc(N)n3n2)c1 |  | 9.7 | 
29 | CCOC(=O)c1cnc(N)n2nc(-c3ccc(OC)cc3)nc12 |  | 50.3 | 

Continued, in another order:

Row | IC50 [1] [nM] | inhibition [2] [%] | Compound | further results
30 |  | 19.4 | COc1cc(OC)cc(-c2nc3cc(NCc4ccccc4)nc(N)n3n2)c1 | 
31 |  | 22.4 | CCOC(=O)c1cnc(N)n2nc(-c3cc4ccccc4[nH]3)nc12 | 
32 |  | 16.8 | CC(C)(C)OC(=O)NCCNC(=O)c1cnc(N)n2nc(-c3cccc(O)c3)nc12 | 
33 | 1320 | 70.4 | Nc1nc(NCc2ccccc2)nc2nc(-c3ccc(O)cc3)nn12 | 
34 |  | 21.6 | CCOC(=O)c1cnc(N)n2nc(-c3cccc([N+](=O)[O-])c3)nc12 | 
35 |  | 11.3 | CCOC(=O)c1cnc(NCc2ccc(OC)c(OC)c2)n2nc(-c3ccc(F)cc3)nc12 | 
36 | 300 | 75.2 | Nc1nc(NCc2ccccc2)cc2nc(-c3cccc(O)c3)nn12 | 
37 |  | 1.2 | CCOC(=O)c1cnc(NCc2ccccc2)n2nc(-c3cccc(O)c3)nc12 | 
38 | 25000 | 52 | CCOC(=O)c1cnc(N)n2nc(-c3cccc(OC)c3)nc12 | 
39 |  | -8.5 | Oc1cccc(-c2nc3nc(NCc4ccccc4)nc(NCc4ccccc4)n3n2)c1 | 
40 | 320 | 90.4 | CCNC(=O)c1cnc(N)n2nc(-c3cccc(O)c3)nc12 | 
41 |  | 18.8 | CCOC(=O)c1cnc(N)n2nc(-c3cc(OC)cc(OC)c3)nc12 | 
42 |  | 13.9 | COc1cc(OC)cc(-c2nc3nc(NCc4cccc(C)c4)nc(N)n3n2)c1 | 
43 | 740 | 80.2 | Nc1nc(NCc2ccccc2)cc2nc(-c3cc(O)cc(O)c3)nn12 | 
44 | 470 | 87 | Nc1nc(NCc2ccc(F)cc2)nc2nc(-c3cc(O)cc(O)c3)nn12 | 
45 | 2060 | 88.9 | CCOC(=O)c1cnc(N)n2nc(-c3cccc(O)c3)nc12 | 
46 |  | 18.1 | COc1cccc(-c2nc3nc(NCc4ccccc4)nc(N)n3n2)c1 | 
47 | 210 | 93.6 | NCCNC(=O)c1cnc(N)n2nc(-c3cc(O)cc(O)c3)nc12 | 
48 |  | 39.3 | CCOC(=O)c1cnc(N)n2nc(-c3ccc(O)cc3)nc12 | 
49 |  | 33.5 | COc1cc(OC)cc(-c2nc3cc(N(C)C)nc(N)n3n2)c1 | 
50 | 16600 | 66.8 | CCOC(=O)c1cnc(N)n2nc(-c3cccc(N)c3)nc12 | 
51 | 530 | 79.7 | Cc1cccc(CNc2nc(N)n3nc(-c4cc(O)cc(O)c4)nc3n2)c1 | 
52 |  | 4.5 | COc1cc(OC)cc(-c2nc3nc(NCc4ccccc4)nc(N)n3n2)c1 | 
